# Results reported in ChEMBL document CHEMBL1122318, “Aporphines. 50. Kinetics of solvolysis of N-(2-chloroethyl)norapomorphine, an irreversible dopamine receptor antagonist” (J Med Chem, 1983).
# Where “and” joins values, the source holds several entries; their conditions need not be identical. Equal values may be shown once.
# Legend:
# Format in all cases: ADME
# [1] = Apparent rate of cyclization (kobsd) value at pH 5.40(in 0.1 M acetate).; conditions: pH 5.4
# Procedure, shortened: (§1)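 Buffers were 0.1 M sodium acetate titrated with 0.1 M acetic acid below pH 6.0, and NaH2PO4–Na2HPO4 (100 mM) at pH 6.0–8.0. Remaining NCA was quantified from peak heights against a 100–900 ng standard curve. First-order kobsd came from log[NCA] versus time over at least two half-lives.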
# [2] = Apparent rate of cyclization (kobsd) value at pH 5.60(in 0.1 M acetate).; conditions: pH 5.6; procedure, shortened: as §1
# [3] = Apparent rate of cyclization (kobsd) value at pH 5.80(in 0.1 M acetate).; conditions: pH 5.8; procedure, shortened: as §1
# [4] = Apparent rate of cyclization (kobsd) value at pH 6.00(in 0.1 M phosphate).; procedure, shortened: as §1
# [5] = Apparent rate of cyclization (kobsd) value at pH 6.25(in 0.1 M phosphate).; procedure, shortened: as §1
# [6] = Apparent rate of cyclization (kobsd) value at pH 6.50(in 0.1 M phosphate).; conditions: pH 6.5; procedure, shortened: as §1
# [7] = Apparent rate of cyclization (kobsd) value at pH 6.75(in 0.1 M phosphate).; procedure, shortened: as §1
# [8] = Apparent rate of cyclization (kobsd) value at pH 7.00(in 0.1 M […]).
# [9] = Apparent rate of cyclization (kobsd) value at pH 8.00(in 0.1 M […]).
# [10] = Half-life period at pH 5.60(in 0.1 M acetate).; conditions: 0.1 M acetate buffer, pH 5.6; procedure, shortened: as §1
# [11] = Half-life period at pH 5.80(in 0.1 M acetate).; conditions: 0.1 M acetate buffer, pH 5.8; procedure, shortened: as §1
# [12] = Half-life period at pH 6.00(in 0.1 M […]).; conditions: 0.1 M acetate buffer
# [13] = Half-life period at pH 6.25(in 0.1 M […]).; conditions: 0.1 M […] buffer
# [14] = Half-life period at pH 6.75(in 0.1 M […]).; conditions: 0.1 M […] buffer
# [15] = Half-life period at pH 7.00(in 0.1 M […]).
# [16] = Half-life period at pH 7.50(in 0.1 M […]).; conditions: 0.1 M […] buffer, pH 7.5
# [17] = Half-life period at pH 8.00(in 0.1 M […]).; conditions: 0.1 M […] buffer
# [18] = Half-life period at pH 5.40(in 0.1 M acetate).; conditions: 0.1 M acetate buffer, pH 5.4; procedure, shortened: as §1
# [19] = Half-life period at pH 6.50(in 0.1 M […]).; conditions: 0.1 M […] buffer, pH 6.5
smiles,measurement,setting,value
Oc1ccc2c(c1O)-c1cccc3c1[C@@H](C2)N(CCCl)CC3,k obs,[1],36 min⁻¹
same,k obs,[2],49 min⁻¹
same,k obs,[3],65 min⁻¹
same,k obs,[4],97 min⁻¹
same,k obs,[5],152 min⁻¹
same,k obs,[6],175 min⁻¹
same,k obs,[7],212 min⁻¹
same,k obs,[8],243 min⁻¹ and 252 min⁻¹
same,k obs,[9],308 min⁻¹
same,half-life,[10],141 min
same,half-life,[11],107 min
same,half-life,[12],71 min
same,half-life,[13],45 min
same,half-life,[14],33 min
same,T1/2,[15],28 min
same,half-life,[15]; 0.1 M acetate buffer,29 min
same,half-life,[16],24 min
same,half-life,[17],22 min
same,half-life,[18],192 min
same,half-life,[19],39 min
